Measured values taken from ChEMBL document CHEMBL4513216, “Probing the Open Global Health Chemical Diversity Library for Multistage-Active Starting Points for Next-Generation Antimalarials” (ACS Infect Dis, 2020).

Assay: Toxicity liver stage against HepG2, at 10uM
Format: cell-based
Parameters: test concentration 10 uM, cell line HepG2-A16-CD81EGFP
Settings: human, HepG2-A16-CD81EGFP cells; read-out: INHIBITION
Outline: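 Uninfected HepG2-A16-CD81EGFP cells, 3 × 10^3 per well, 1536-well, plated on prespotted compound at 10 μM final, parasite-free screening media added to match infected plates; puromycin 10 μM positive, DMSO 0.5% negative; run in parallel with 48 h PbLuc assay at 37 °C, 5% CO2; viability by CellTiter-Glo luminescence, normalized to controls.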

Structure (SMILES)	cytotoxicity at 10 µM
N#Cc1cccc(CN2C[C@@H](F)[C@@H](OCc3nc4cnccc4[nH]3)C2)c1	3.62%
COc1ccccc1S(=O)(=O)NCC(c1cccn1C)N(C)C (stereo not drawn)	1.51%
CC(=O)NCC(=O)N1Cc2ccnn2CC(COCCN(C)C)C1 (stereo not drawn)	6.15%
CC(C)n1cnc(-c2nc(C(=O)N3CCN(C)CC3)c3ccccn23)c1	8.88%
Cc1csc(CN2CC[C@H]3C[C@H](c4noc(C)n4)O[C@@H]3C2)n1	-2.97%
O=C(O)c1ccc2c(CN3CCCC3)c[nH]c2c1	-2.09%
CC(C(=O)Nc1ccc(Cl)cn1)n1ccc(C(F)(F)F)n1 (stereo not drawn)	17.6%
O=C1NC2(CCCCC2)c2nnnn2-c2ccc(Br)cc21	6.83%
Cc1nn(C)c2c(NCCCn3cccn3)nc(C3CC3)nc12	12.9%
COc1c(Br)c(CC2CC(CO)=NO2)c(Br)c2c1OCO2 (stereo not drawn)	6.97%
O=C1CC(c2ccc(C(F)(F)F)cc2)c2snc(C(=O)O)c2N1 (stereo not drawn)	10.7%
CCNC(=O)C1(Cc2cc(-c3ccccc3)no2)CCCN(C(C)=O)C1 (stereo not drawn)	15.9%
CNc1nc(C2CCCN(C(=O)CNC(C)=O)C2)nc2c1CN(C)CC2 (stereo not drawn)	-10.9%
Cn1nccc1-c1cc(C2CCN(S(C)(=O)=O)CC2)ccn1	-28.2%
CCCn1ccnc1CN1CCCC1c1cccc(-n2ccnc2)n1 (stereo not drawn)	-22.2%
O=C1OCCN1CCSc1nnnn1CC(F)(F)F	-41.5%
COc1ccnc(N2CCC(OCCN3CCCCC3)C2)n1 (stereo not drawn)	-44.9%
Cc1nc(CN2CCOC3(CCCC3)C2)no1	-6.65%
O=S(=O)(NCCCn1ccc2ccccc21)N1CCCCC1	12.8%
CC(C)S(=O)(=O)C(C)C(=O)NCc1ccccc1OCc1ccccc1 (stereo not drawn)	18.8%
Cc1cc(N2CCSCC2)ccc1NC(=O)N(CCO)C1CC1	-10.1%

Structure (SMILES)	cytotoxicity at 10 µM
CN(C)C(=O)CNC(=O)c1cc2ccccc2nc1N1CCCC1	-6.18%
Cn1nc2c(cc1=O)CN(c1ncnc3sccc13)CC2	7.97%
O=C(c1cn(-c2ccccc2Cl)nn1)N1CCN(CCO)CC1	-2.88%
Cc1ccc(C(CNCc2cccnc2)N2CCOCC2)s1 (stereo not drawn)	4.03%
COCC(=O)NC1CCN(c2cccc(OC(F)(F)F)c2)C1=O (stereo not drawn)	-3.17%
COc1cc(/C=C/c2ncc(C(=O)O)s2)cc(OC)c1	-3.86%
Cc1nc(N2CCCC2)ccc1NCc1ccccn1	5.13%
N#Cc1cccc(S(=O)(=O)NC(=O)CCOCC(F)(F)F)c1	12.4%
O=C(NCc1ccco1)Nc1cccc(S(=O)(=O)C(F)F)c1	-54.8%
CC(Oc1ccccc1C#N)C(=O)NC1CC1 (stereo not drawn)	6.21%
CN(C)C(=O)CNS(=O)(=O)c1cc(Br)ccc1F	-47.1%
O=C1NC2(Nc3ncccc31)C(=O)Nc1c2ccc(Cl)c1F (stereo not drawn)	9.06%
Cc1csc(N2CCC(NCC3(O)CCc4ccccc43)CC2)n1 (stereo not drawn)	0.455%
CCS(=O)(=O)c1ccc(N2CCC(NC(=O)CCC(C)C)CC2)cc1	15.7%
CCNC(=O)N1CCCCC1CCO (stereo not drawn)	-4.27%
c1cnc(N2CCCC3(CCN(Cc4ccncc4)C3)C2)nc1 (stereo not drawn)	0.436%
CCOCC1CN(C(=O)C2=CCCC2)Cc2cnn(CC)c21 (stereo not drawn)	0.565%
CN1CC(=O)c2sc(NCCc3ccccc3)nc2C1	-11%
CNCC[C@H]1CC(C)(C)Oc2ccc(OCC3CC3)cc21	-9.44%
CN1CCCN(c2nccc(-c3c[nH]nc3-c3ccncc3)n2)CC1	-11%
COCCC1(CO)CCCN(C(=O)c2ccc(C(C)C)[nH]c2=O)C1 (stereo not drawn)	-55.1%

Structure (SMILES)	cytotoxicity at 10 µM
CC(C)n1ccnc1CN1C(=O)OC[C@@H]1c1ccccc1	-8.48%
Cc1ccccc1-n1cc(CN(C)C(=O)CC2C(=O)NCCN2C)cn1 (stereo not drawn)	6.89%
Cc1nc(CCN2CCC(Oc3ccccc3F)CC2)cs1	6.9%
CCN(Cc1ccc(O)c(C(=O)O)c1)CC1CCCO1 (stereo not drawn)	3.9%
CC(C)c1nccn1CCCNC(=O)c1ccc(-c2cnn(C)c2)nc1	-9.36%
CCc1cc(N(C)Cc2ccncn2)n2nc(C)c(C)c2n1	4.34%
CC(C)N1CCC(c2nnc(CN3CCCC3)n2C2CC2)CC1	-4.57%
O=C(NCCc1ccc2c(c1)OCO2)C1CCCN(Cc2ccco2)C1 (stereo not drawn)	0.209%
Cc1nccn1CC1CCCN(C(=O)Cc2ccsc2)C1 (stereo not drawn)	16.2%
COc1ccc(NC(=O)N2CCOCC(CN(C)C)C2)c(C)c1 (stereo not drawn)	0.124%
Cc1nc(CN2CCC(c3nc4ccccc4n3C)CC2)co1	13.5%
COCCN(Cc1nccs1)C(=O)c1cc(-c2ccc(C)o2)n[nH]1	6.23%
CCCNS(=O)(=O)Cc1ccc(Br)cc1	-4.81%
Cc1cc(C2CCC2)nc(N2CCC3(CCCNC3=O)C2)n1 (stereo not drawn)	-3.83%
CC(C)Oc1ccc2c(NC(=O)CN(C)C)nn(CC(F)(F)F)c2c1	1.6%
Cc1nc2c(c(NCc3ccccc3)n1)CCN(C(=O)C1CCC1)CC2	14.3%
NCC1Cc2cc(-c3cncc(C(=O)N4CCOCC4)n3)cc(Cl)c2O1 (stereo not drawn)	-42.8%
O=C(CCc1ccccc1)C1CCCN(C(=O)c2cncc(Cl)c2)C1 (stereo not drawn)	1.72%
CC(C)c1nnc2sc(CC3CCS(=O)(=O)C3)nn12 (stereo not drawn)	-6.48%
O=C(O)CCc1nc2nccc(-c3ccc(F)cc3)n2n1	-9.24%
Fc1cccc(CN2CCC(c3n[nH]c4ncccc34)CC2)c1F	-2.86%

Structure (SMILES)	cytotoxicity at 10 µM
Cc1cc(C)c(C)c(OCCCNC(=O)NC(C)c2nncn2C)c1 (stereo not drawn)	-12.3%
Cc1nc(C2CCCN2CC(=O)NCCc2ccsc2)no1 (stereo not drawn)	-9.34%
COc1c(CNCc2cccc(Cn3ccnc3)c2)c(C)nn1C	5.61%
COc1cccc(Nc2nc(N3CCCC3)nc3c2CNCC3)c1	-6.41%
OC1CCN(Cc2ccnc(-c3cccnc3)n2)CC1	-20.7%
CN1CC(=O)N(c2cccc(F)c2)CC12CCN(Cc1nccs1)C2 (stereo not drawn)	2.08%
COC[C@@H]1CCC[C@]12CN(CCc1ccccc1)CCO2	0.312%
Cn1nnc2c1C(COCC1CC1)CN(Cc1ccoc1)C2 (stereo not drawn)	2.49%
Fc1cccc(CN2CCC3(CCCN3c3ncccn3)CC2)c1	3.62%
COc1ccc(CN2CCC3(CC(=O)N(c4cncnc4)C3)C2)cc1 (stereo not drawn)	4.53%
Cc1ccc(CN2CCOC3(COCCN(CCN(C)C)C3)C2)o1 (stereo not drawn)	-1.65%
CC(C)NC(=O)N1CCN(Cc2ccccn2)CC2(CC(=O)N(C)C2)C1 (stereo not drawn)	2.79%
Cc1cnc(N2CCN3C[C@H](OCc4ccccn4)C[C@H]3C2)nc1	-1.68%
CCOCC(=O)N1Cc2nnn(C)c2C(COCc2ccccn2)C1 (stereo not drawn)	-3.23%
O=C(N1CCCC1)N1Cc2nccn2CC(CN2CCCC2)C1 (stereo not drawn)	1.52%
O=C(Nc1cccnc1)[C@H]1C[C@H]2OCC[C@H]2N(CC2CC2)C1	4.7%
CCCn1nccc1NC(=O)CN1CCCC1Cn1cc(C)cn1 (stereo not drawn)	-8.09%
N#Cc1ccccc1CN1C[C@H]2CC[C@@H](C1)N(CC1CCC1)C2=O	0.258%
CCC=C(C)C(=O)NCc1ccnc(OC)c1	-2.51%
Cc1ccc(CN2C[C@@H]3C[C@H](C(=O)NCc4cccnc4)[C@H](C2)O3)cc1	2.5%
